Measured values pooled from the literature.
Protocols differ between the studies behind these lines.
CDK1: Cyclin-dependent kinase 1 (CDK1, Homo sapiens, UniProt P06493)
DPP4: Dipeptidyl peptidase 4 (DPP4, Homo sapiens, UniProt P27487)

SMILES	target	observed	action	technique	concentration	measurement	value
CN(C)c1ncnc2c1ncn2[C@@H]1O[C@H](CCl)[C@@H](NC(=O)[C@H](CSC(c2ccccc2)c2ccccc2)NC(=O)OC(C)(C)C)[C@H]1O	Aminopeptidase N (ANPEP, Homo sapiens, UniProt P15144)	enzyme activity	inhibitor	fluorescence	10 µM	inhibition	4.6%
CNc1ncc2c(/C=C/C(=O)N3CCC(OC)CC3)nn(Cc3cccc(C(F)(F)F)c3)c2n1	Cyclin-dependent kinase 1, with cyclin A2 (CDK1, Homo sapiens, UniProt P06493)	enzyme activity	inhibitor	radiometric	1 µM	remaining activity	86%
C=CC(=O)N1CCC(COCC(=O)N2CCN(c3nc(-c4cnc(N)nc4C(F)F)nc(N4CCOC[C@@H]4C)n3)CC2)CC1	Cyclin-dependent kinase 9 (CDK9, Homo sapiens, UniProt P50750)	binding		competition with immobilised ligand	1 µM	remaining binding	100%
CCO[C@@H](Cc1ccc(OCCc2ccc(OS(C)(=O)=O)cc2)cc1)C(=O)O	CDK1	enzyme activity	inhibitor	ADP detection	100 µM	inhibition	96.9%
COc1cc(-c2cncc3c2CN(C)Cc2cc(N4CCNCC4)ccc2-3)cc(OC)c1OC	Cyclin-dependent kinase 9, with cyclin T1 (CDK9, Homo sapiens, UniProt P50750)	enzyme activity	inhibitor		1 µM	remaining activity	100%
Cn1c(=O)cc(N2CCC(N)CC2)n(Cc2nc3ccc(Br)cc3c(=O)n2-c2ccc(F)cc2)c1=O	DPP4	enzyme activity	inhibitor		20 µM	inhibition	27.3%
Cc1cc([C@@H](C)Nc2ccccc2C(=O)O)c2nc(N3CCC(F)(F)CC3)c(C#N)c(=O)n2c1	RAC-alpha serine/threonine-protein kinase (AKT1, Homo sapiens, UniProt P31749)	binding		competition with immobilised ligand	1 µM	remaining binding	100%
Cn1c(=O)cc(N2CCC(N)CC2)n(Cc2nc3ccccc3c(=O)n2-c2ccc(F)cc2)c1=O	DPP4	enzyme activity	inhibitor		20 µM	inhibition	19.9%
O=C1NC(=NCc2cccs2)S/C1=C\c1ccc2ncccc2c1	CDK1	enzyme activity	inhibitor	ADP detection	10 µM	inhibition	100%
Cn1c(=O)cc(N2CCC(N)CC2)n(Cc2nc3ccc(Br)cc3c(=O)n2-c2ccccc2)c1=O	DPP4	enzyme activity	inhibitor		20 µM	inhibition	12.9%
O=C(Cn1cc(C=CC(=O)c2ccc(F)cc2)nn1)Nc1nc(-c2ccccc2)cs1	Stromelysin-2 (Homo sapiens, UniProt P09238)	enzyme activity	inhibitor		0.5 µM	inhibition	82.4%
Cc1cc2cc(Oc3ccnc(Nc4cccc(CS(=O)(=O)NCCN(C)C)c4)n3)ccc2[nH]1	CDK1	enzyme activity	inhibitor	ADP detection	10 µM	inhibition	51.5%
